Laboratory results from ChEMBL document CHEMBL2062492 (ACS Med Chem Lett, 2012).
Calls of active or inactive are those of the source. The rule behind the calls is not given here.

Legend:
MCF7 [1] = experiment: Growth inhibition of human MCF7 cells at 10^-6 M after 5 days relative to control; type: functional; conditions: MCF7, 120 h, read-out: GI
Procedure, shortened: (§1)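 Cell survival assay on ER+ MCF-7 or T47D cells treated at fixed concentrations of 10–7 M and 10–6 M. 4-OHT-treated cells served as positive control. Growth inhibition is expressed as percent relative to survival.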

MCF7 [2] = experiment: Growth inhibition of human MCF7 cells at 10^-7 M after 5 days relative to control; type: functional; conditions: MCF7, 120 h, read-out: GI; procedure, shortened: as §1
[3] = Half life of the compound in human MCF7 cells at 10^-6 M by HPLC-MS/MS analysis; type: ADME, cell-based
T47D [4] = experiment: Cytotoxicity against human T47D cells after 5 days; type: functional, cell-based; conditions: 120 h
MDA-MB-231 = experiment: Cytotoxicity against human MDA-MB-231 cells assessed as cell survival at 10^-7 M relative to vehicle-treated control; type: functional; conditions: for viability at 0.1 µM: read-out: Survival
Procedure, shortened: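 MDA-MB-231 used as the ER-negative breast cancer line, tested at 10–7 M alongside MCF-7 cells. Read-out is survival ratio versus control.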

T47D [5] = experiment: Growth inhibition of human T47D cells at 10^-6 M after 5 days relative to control; type: functional; conditions: 120 h, read-out: GI; procedure, shortened: as §1
MCF7 [6] = experiment: Drug uptake in human MCF7 cells at 10^-6 M after 6 days by HPLC-MS/MS analysis; type: ADME, cell-based; conditions: mcf7, 144 h, 1 µM
Procedure, shortened: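 Uptake is estimated indirectly. Drug remaining in the culture medium was measured after 6 days of incubation with MCF-7 cells.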

MCF7 [7] = experiment: Cytotoxicity against human MCF7 cells after 5 days; type: functional, cell-based; conditions: MCF7, 120 h
T47D [8] = experiment: Metabolic stability in human T47D cells assessed as compound remaining by LC-MS/MS analysis; type: ADME, cell-based
Procedure, shortened: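 Culture medium from MCF-7 or T47D cells incubated with prodrug was analysed for both intact prodrug and released 4-OHT. Results are reported as relative chromatographic peak areas (% of total for prodrug versus 4-OHT).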

MCF7 [9] = experiment: Metabolic stability in human MCF7 cells assessed as compound remaining by LC-MS/MS analysis; type: ADME, cell-based
T47D [10] = experiment: Growth inhibition of human T47D cells at 10^-7 M after 5 days relative to control; type: functional; conditions: 120 h, read-out: GI
Procedure, shortened: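 Cell survival assay in ER+ T47D breast cancer cells dependent on estrogen for growth. Compounds tested at 10–7 and 10–6 M, with 4-OHT as positive control. Read-out is % growth inhibition from survival relative to control.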

MCF7 [11] = experiment: Ratio of tamoxifen IC50 to compound IC50 for human MCF7 cells; type: functional
MCF7 [12] = experiment: Ratio of 4-hydroxytamoxifen IC50 to compound IC50 for human MCF7 cells; type: functional

SMILES	inhibition of growth at 1 µM (MCF7 [1])	inhibition of growth at 0.1 µM (MCF7 [2])	half-life at 1 µM [3]	IC50 (T47D [4])	Activity (MDA-MB-231)	inhibition of growth at 1 µM (T47D [5])	Drug uptake (MCF7 [6])	IC50 (MCF7 [7])	viability at 0.1 µM (MDA-MB-231)	Stability (T47D [8])	Stability (MCF7 [9])	inhibition of growth at 0.1 µM (T47D [10])	Ratio IC50 (MCF7 [11])	Ratio IC50 (MCF7 [12])
CC/C(=C(/c1ccc(OCCN(C)C)cc1)c1ccc([B-](F)(F)F)cc1)c1ccccc1.[K+]	76%	59%	84 h	260 nM	inactive	50%	Active	6.26 nM	–	–	–	–	–	–
CC/C(=C(\c1ccccc1)c1ccc(OCCN(C)C)cc1)c1ccccc1 [TAMOXIFEN]	52%	18%	–	–	–	–	–	–	> 95%	–	–	–	–	–
CC/C(=C(/c1ccc(OCCN(C)C)cc1)c1ccc(B(O)O)cc1)c1ccccc1	75%	51%	96 h	228 nM	inactive	54%	Active	42 nM	–	20.9%	30.4%	–	–	–
CCC(=C(c1ccc(O)cc1)c1ccc(OCCN(C)C)cc1)c1ccccc1	63%	56%	–	210 nM	–	–	Active	29.1 nM	> 95%	–	–	51%	30	–
CC/C(=C(/c1ccc(OCCN(C)C)cc1)c1ccc(B2OC(C)(C)C(C)(C)O2)cc1)c1ccccc1	63%	52%	89 h	144 nM	inactive	60%	Active	148 nM	–	–	–	–	–	0.2
